The values that follow come from ChEMBL document CHEMBL3817756, “Synthesis and Anti-Influenza Activity of Pyridine, Pyridazine, and Pyrimidine C-Nucleosides as Favipiravir (T-705) Analogues” (J Med Chem, 2016).

Where only a bound is given, the exact number is not on record here.

The nature of series [1]: Cytotoxicity against MDCK cells after 10 mins by CellTiter-Glo assay. The settings on record: dog. It counts as cell-based, Canis lupus familiaris. In short, it runs like this: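 Uninfected cultures run in parallel with the MDCK neuraminidase antiviral assay. CellTiter-Glo reagent added, 10 min at room temperature, luminescence read.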
Series [2] concerns Influenza A virus. Kind of series: Antiviral activity against Influenza A virus A/WSN/33(H1N1) infected in MDCK cells assessed as inhibition of neuraminidase activity using 2'-(4-methylumbelliferyl)-alpha-D-N-acetylneuraminic acid substrate pretreated with cells for 24 hrs followed by viral infection measured after 20 hrs by fluorescence assay. Format: functional, organism-based. Particulars: A/WSN/1933(H1N1). The procedure, abridged:
(§1)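 MDCK cells at 1 × 10^4 cells/well in DMEM with 0.3% FBS, 1% penicillin/streptomycin and 1% DMSO. After 24 h, serially diluted compound was added for a further 24 h. Cells were infected with A/WSN/33 at 250 IU/well for 20 h at 37 °C. Supernatant was replaced with 25 μM MUNANA in 33 mM MES, pH 6.5, for 45 min at 30 °C. Reaction stopped with glycine pH 10.5/25% ethanol; fluorescence read at ex 355/em 460 nm. EC50 averaged over n ≥ 2.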

The test system of series [3] is A549. Kind of series: Drug metabolism in human A549 cells assessed as nucleoside triphosphate formation at 50 uM after 24 hrs by LC-MS/Ms analysis. The settings on record: a549, 24 h, BLD = below limit of detection. Format: ADME, cell-based.
Series [4] can be described thus: Drug metabolism in NHBE cells assessed as ((2R,3S,4R,5S)-5-(2-carbamoyl-3-fluoropyridin-4-yl)-3,4-dihydroxytetrahydrofuran-2-yl)methyl tetrahydrogen triphosphate level per million cells at 50 uM after 24 hrs by LC-MS/Ms analysis. Format: ADME, cell-based. Particulars: human.
Series [5] has as its system A549. Description: Drug metabolism in human A549 cells assessed as ((2R,3S,4R,5S)-5-(2-carbamoyl-3-fluoropyridin-4-yl)-3,4-dihydroxytetrahydrofuran-2-yl)methyl dihydrogen phosphate level per million cells at 50 uM after 24 hrs by LC-MS/Ms analysis. It counts as ADME, cell-based. Particulars: a549, 24 h.
Series [6] concerns Influenza A virus. Description: Antiviral activity against Influenza A virus infected in MDCK cells. Format: functional, organism-based. In short, it runs like this:
as §1

Series [7] can be described thus: Drug metabolism in NHBE cells assessed as ((2R,3S,4R,5S)-5-(2-carbamoyl-3-fluoropyridin-4-yl)-3,4-dihydroxytetrahydrofuran-2-yl)methyl dihydrogen phosphate level per million cells at 50 uM after 24 hrs by LC-MS/Ms analysis. Format: ADME, cell-based. Particulars: human.
Series [8] deals with MDCK. Description: Drug metabolism in MDCK cells assessed as ((2R,3S,4R,5S)-5-(2-carbamoyl-3-fluoropyridin-4-yl)-3,4-dihydroxytetrahydrofuran-2-yl)methyl dihydrogen phosphate level per million cells at 50 uM after 24 hrs by LC-MS/Ms analysis. It counts as ADME, cell-based, Canis lupus familiaris. Particulars: dog.
Series [9] relates to MDCK. Kind of series: Drug metabolism in MDCK cells assessed as ((2R,3S,4R,5S)-5-(2-carbamoyl-3-fluoropyridin-4-yl)-3,4-dihydroxytetrahydrofuran-2-yl)methyl tetrahydrogen triphosphate level per million cells at 50 uM after 24 hrs by LC-MS/Ms analysis. Format: ADME, cell-based, Canis lupus familiaris. Particulars: dog.
Series [10] concerns A549. Description: Drug metabolism in human A549 cells assessed as ((2R,3S,4R,5S)-5-(2-carbamoyl-3-fluoropyridin-4-yl)-3,4-dihydroxytetrahydrofuran-2-yl)methyl tetrahydrogen triphosphate level per million cells at 50 uM after 24 hrs by LC-MS/Ms analysis. Format: ADME, cell-based. Particulars: a549, 24 h.
Series [11] concerns Influenza A virus. Kind of series: Antiviral activity against Influenza A virus A/WSN/33(H1N1) infected in NHBE cells. It counts as functional, organism-based. The settings on record: A/WSN/1933(H1N1).
In series [12] the test system is Influenza A virus. Kind of series: Antiviral activity against Influenza A virus A/WSN/33(H1N1) infected in human A549 cells. Format: functional, organism-based. The settings on record: A/WSN/1933(H1N1).

Consider `C#Cc1c([C@@H]2O[C@H](CO)[C@@H](O)[C@H]2O)ccnc1C(N)=O`, for which, in series [1], the 50% cytotoxic concentration (CC50) (in general, the concentration at which the toxic effect on the cells reaches its halfway point) at 10 min was determined as 98 µM. In addition, in [2], the EC50 (as a rule, the concentration that produces a half-maximal response) was 36 µM.
In the case of `NC(=O)c1cc([C@@H]2O[C@H](CO)[C@@H](O)[C@H]2O)ccn1`, in series [3], the Drug metabolism entry is recorded as “BLD”.
Turning to `NC(=O)c1nc(F)cn([C@@H]2O[C@H](CO)[C@@H](O)[C@H]2O)c1=O`, the half-maximal cytotoxic concentration (CC50) at 10 min in series [1] was more than 400 µM. In [2], the EC50 turned out to be 2.2 µM.
Regarding `NC(=O)c1nccc([C@@H]2O[C@H](CO)[C@@H](O)[C@H]2O)n1`, the Drug metabolism entry in series [3] is “BLD”. This compound had a CC50 at 10 min in [1] of more than 200 µM. For the same compound, the EC50 in series [2] worked out at 8.7 µM.
Consider `C=Cc1c([C@@H]2O[C@H](CO)[C@@H](O)[C@H]2O)ccnc1C(N)=O`, for which it took 152 µM to reach half-maximal cytotoxicity in series [1] (CC50 at 10 min). Besides, in series [2], the EC50 was found to be 58 µM.
Take `NC(=O)c1nccc([C@@H]2O[C@H](CO)[C@@H](O)[C@H]2O)c1F`: the Drug metabolism was determined as 21.6 pmol in [4]; 41 pmol in series [5]; 262 pmol in series [7]; 48.5 pmol in series [8]; 192 pmol in series [9]; 11.6 pmol in series [10]. Further, the 50% effective concentration (EC50) was determined as 1.9 µM in series [6], 1.9 µM in series [2], 29.5 µM in [11] and 52 µM in series [12]. Further, the half-maximal cytotoxic concentration (CC50) at 10 min in series [1] is more than 400 µM.
`NC(=O)c1nc(F)cnc1O` [FAVIPIRAVIR] returned a cytotoxic concentration (CC50) at 10 min in series [1] of more than 400 µM. The EC50 in series [2] is 2.7 µM.
Compound `NC(=O)c1nccc([C@@H]2O[C@H](CO)[C@@H](O)[C@H]2O)c1O` yielded a 50% cytotoxic concentration (CC50) at 10 min in series [1] of 2 µM. Besides, in [2], the EC50 was found to be 1.3 µM.
